Published values of several laboratories.
Effect on: cell growth or viability

NCC(=O)Nc1ccccc1/N=c1\cc(-c2ccc3c(c2)OCCO3)oc2cc(F)ccc12  inhibition (NCI-H1975; CCK-8; 1 µM): 4.41%
CCCCCCCCCCCCCCCCCCOc1ccc(CC(=O)OCC[N+]2(C)CCOCC2)cc1  inhibition (NCI-H322M; SRB; 10 µM): 3.14%
C[C@H](Nc1ccc2c(c1)OCCn1cc(N3C(=O)OC[C@H]3C(F)F)nc1-2)C(N)=O  EC50 (KPL4; ATP luminescence; 5 days): 0.0737 µM
O=C(Nc1cccc(C(F)(F)F)c1)Nc1nc2cc(-c3ccc4ncn(CCN5CCOCC5)c(=O)c4c3)ccc2s1  IC50 (NCI-H1975; MTT; 72 h): 1.48 µM
CCCCCCCCCCCCCCCCCCOc1ccc(CC(=O)OCCC[N+](C)(C)C)cc1  inhibition (NCI-H322M; SRB; 10 µM): 9.97%
CC(C)(C)[C@H](N)C(=O)Nc1ccccc1/N=c1\cc(-c2ccc3c(c2)OCO3)oc2ccccc12  inhibition (NCI-H1975; CCK-8; 1 µM): 3.21%
Cc1cc(C)cc(NC(=O)Nc2nc3cc(-c4ccc5ncn(Cc6ccccc6)c(=O)c5c4)ccc3s2)c1  IC50 (NCI-H1975; MTT; 72 h): > 20 µM
O=C(Nc1ccc(-c2ccc3ncn(Cc4ccccc4)c(=O)c3c2)cn1)C1CCC1  IC50 (NCI-H1975; CCK-8; 72 h): > 10 µM
O=C(Nc1cccc(F)c1)Nc1nc2cc(-c3ccc4ncn(CCN5CCOCC5)c(=O)c4c3)ccc2s1  IC50 (NCI-H1975; MTT; 72 h): > 20 µM
CCCCCCCCCCCCCCCCCCOc1ccc(CC(=O)OCC[N+]2(C)CCCCC2)cc1  inhibition (NCI-H322M; SRB; 10 µM): 3.63%
Cc1nc(Nc2ncc(C(=O)Nc3c(C)cccc3Cl)s2)cc(N2CC[C@H](O)C2)n1  inhibition (KARPAS-422; ATP luminescence; 10 µM, 72 h): 91%
O=C(Nc1cc(C(F)(F)F)cc(C(F)(F)F)c1)Nc1nc2cc(-c3ccc4ncn(Cc5ccccc5)c(=O)c4c3)ccc2s1  IC50 (NCI-H1975; MTT; 72 h): > 20 µM
CCCCn1cnc2ccc(-c3ccc(NC(C)=O)nc3)cc2c1=O  IC50 (NCI-H1975; CCK-8; 72 h): > 10 µM
COc1ccc(C(=O)Nc2nc3cc(-c4ccc5ncn(Cc6ccccc6)c(=O)c5c4)ccc3s2)cc1  IC50 (NCI-H1975; MTT; 72 h): > 20 µM
NCCC(=O)Nc1ccccc1/N=c1\cc(-c2ccc3nc(N)oc3c2)oc2ccccc12  inhibition (NCI-H1975; CCK-8; 1 µM): 43.6%
CCCCn1cnc2ccc(-c3ccc(NC(=O)Nc4ccc(F)cc4)nc3)cc2c1=O  IC50 (NCI-H1975; CCK-8; 72 h): 1.41 µM
CCCCCCCCCCCCCCCCCCOc1cccc(CC(=O)OCCC[N+](C)(C)C)c1  inhibition (NCI-H322M; SRB; 10 µM): 4.07%
CCCCC(=O)Nc1ccc(-c2ccc3ncn(CC)c(=O)c3c2)cn1  IC50 (NCI-H1975; CCK-8; 72 h): 0.25 µM
CC(=O)Nc1nc2cc(-c3ccc4ncn(Cc5ccccc5)c(=O)c4c3)ccc2s1  IC50 (NCI-H1975; MTT; 72 h): > 20 µM
CCCCn1cnc2ccc(-c3ccc(NC(=O)NCc4ccccc4)nc3)cc2c1=O  IC50 (NCI-H1975; CCK-8; 72 h): 0.29 µM
Cc1nc(NC(=O)N2CCC[C@H]2C(N)=O)sc1-c1ccnc(C(C)(C)C(F)(F)F)c1  EC50 (KPL4; ATP luminescence; 5 days): 1.19 µM
Nc1ccccc1/N=c1\cc(-c2ccc3c(c2)OCO3)oc2ccccc12  inhibition (NCI-H1975; CCK-8; 1 µM): 2.1%
CCCn1cnc2ccc(-c3ccc(N4CCCCC4=O)nc3)cc2c1=O  IC50 (NCI-H1975; CCK-8; 72 h): > 10 µM
Oc1cccc(-c2nc(N3CCOCC3)c3oc4ncccc4c3n2)c1  inhibition (NCI-H1975; CCK-8; 1 µM): 38%
CCCCn1cnc2ccc(-c3ccc(NC(=O)Nc4ccc(OC(F)(F)F)cc4)nc3)cc2c1=O  IC50 (NCI-H1975; CCK-8; 72 h): 0.47 µM
O=C(Nc1ccc(Br)cc1)Nc1nc2cc(-c3ccc4ncn(Cc5ccccc5)c(=O)c4c3)ccc2s1  IC50 (NCI-H1975; MTT; 72 h): > 20 µM
CCCCCCCCCCCCCCCCCCOc1ccccc1CC(=O)OCC[N+](CC)(CC)CC  inhibition (NCI-H322M; SRB; 10 µM): 29.4%
NCCC(=O)Nc1ccccc1/N=c1\cc(-c2ccc3nc(N)oc3c2)oc2ccc(O)cc12  inhibition (NCI-H1975; CCK-8; 1 µM): 7.56%
O=C(Nc1ccc(-c2ccc3ncn(Cc4ccccc4)c(=O)c3c2)cn1)c1ccco1  IC50 (NCI-H1975; CCK-8; 72 h): > 10 µM
CNCCC(=O)Nc1ccccc1/N=c1\cc(-c2ccc3nc(N)oc3c2)oc2ccccc12  inhibition (NCI-H1975; CCK-8; 1 µM): 43%
COc1cccc(NC(=O)Nc2nc3cc(-c4ccc5ncn(CC(=O)N6CCOCC6)c(=O)c5c4)ccc3s2)c1  IC50 (NCI-H1975; MTT; 72 h): > 20 µM
NCCC(=O)Nc1ccccc1/N=c1\cc(-c2ccc3nc(N)oc3c2)oc2ccc(F)cc12  inhibition (NCI-H1975; CCK-8; 1 µM): 63.7%
CCCCCCCCCCCCCCCCCCOc1ccccc1CC(=O)OCC[N+]1(C)CCCCC1  inhibition (NCI-H322M; SRB; 10 µM): 15.4%
